{"source": "paper PMC7086808", "about": "(Archives of Virology, 2009)", "key": {"[1]": {"assay": "Storage stability of compound preparations", "format": "physicochemical", "conditions": "DMSO/test medium preparations; freezing and short-term storage (1 month at 4°C)"}, "[2]": {"system": "Coxsackie virus B5 (CVB5)", "assay": "MTT/CPE antiviral assay, compound treatment after virus infection", "format": "cell-based", "conditions": "for IC50: Enterovirus B", "how_it_was_run": "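Confluent HEp-2 monolayers infected with CVB5 at 100 TCID50/0.1 ml for 1 h, washed with PBS, then overlaid with twofold serial dilutions in 2% serum test medium, dosed daily. CPE scored by light microscopy and quantified by MTT (OD 540/690 nm). IC50 derived, TI = CC50/IC50; mean ± SD from three independent experiments.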"}, "animals": {"system": "animals", "conditions": "cited from earlier work"}, "rats": {"system": "rats", "conditions": "single-dose oral administration; cited from earlier work"}, "CVB5 RNA": {"system": "CVB5 RNA", "assay": "Semi-quantitative detection of viral RNA by RT-PCR", "format": "cell-based, Coxsackie virus B5", "conditions": "cells treated after infection with 0.3-40 μg/ml"}, "guinea pigs": {"system": "guinea pigs", "conditions": "single-dose oral administration; cited from earlier work"}, "[3]": {"system": "Coxsackie virus B5 (CVB5)", "assay": "Virucidal assay", "format": "cell-based", "conditions": "Enterovirus B, B5|CVB5, HEp-2, 1 h", "how_it_was_run": "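CVB5 suspension mixed with twofold serial dilutions (0.5 to 20 μg/ml) for 1 h at 37°C, then added to confluent HEp-2 cells for 1 h. Inoculum removed, cells rinsed with PBS and incubated in test medium. CPE scored by microscopy and MTT; IC50 derived as mean ± SD of three independent experiments.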"}, "[4]": {"conditions": "cited from earlier work"}, "MTT cytotoxicity assay": {"assay": "MTT cytotoxicity assay", "format": "cell-based", "conditions": "human, HEp-2 cells (uninfected)", "how_it_was_run": "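HEp-2 cells seeded at 2 × 10⁴/well and grown to subconfluence, then given serial twofold dilutions in test medium with 2% serum; four uninfected wells per dilution; compound re-added daily; controls had 0.05% DMSO. Read-out: MTT (5 mg/ml in PBS, 4 h), formazan dissolved in DMSO, OD at 540/690 nm. Expressed as % of untreated; CC50 derived; dilutions in triplicate.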"}, "[5]": {"system": "Coxsackie virus B5 (CVB5)", "assay": "MTT/CPE antiviral assay, compound treatment before virus infection", "format": "cell-based", "how_it_was_run": "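HEp-2 cells pretreated with twofold serial dilutions in MEM for 24 h at 37°C, 5% CO2. Compound then removed and cells washed twice with PBS before challenge with 100 TCID50/0.1 ml CVB5 for 1 h. After two more washes, cells kept in test medium until CPE appeared; scored microscopically and by MTT. IC50 and TI (CC50/IC50); mean ± SD of three experiments.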"}, "[6]": {"system": "Coxsackie virus B5 (CVB5)", "assay": "Coxsackie virus B5 infection in mice", "format": "in vivo, BALB/c mice", "conditions": "for mean virus yield of hearts: plaque assay"}, "mice": {"system": "mice", "conditions": "single-dose oral administration; cited from earlier work"}}, "data": [{"smiles": "CCOC(=O)c1c(CSc2ccccc2)n(C)c2cc(Br)c(O)c(CN(C)C)c12.Cl.O", "note": "[Arbidol, ethyl-6-bromo-4-[(dimethylamino)-methyl]-5-hydroxy-1-methyl-2-[(phenylthio)methyl]-indole-3-carboxylate hydrochloride monohydrate]", "values": [{"measurement": "efficacy of preparations upon storage", "setting": "[1]", "value": "did not appear to change"}, {"measurement": "IC50", "setting": "[2]; B5|CVB5, HEp-2", "value": "6.62 ± 1.1", "unit": "µg/mL"}, {"measurement": "IC50", "setting": "[2]; B5|CVB5, read-out: 50% inhibitory concentration (IC50), CPE of CVB5", "value": "2.66 to 6.62", "unit": "µg/mL"}, {"measurement": "TI (CC50/IC50)", "setting": "[2]; drug added after infection, HEp-2 cells", "value": 12.45}, {"measurement": "pathologic changes on long-term intake", "setting": "animals; animals, clinical, hematological, biochemical, pathological data", "value": "did not show pathologic changes"}, {"measurement": "mutagenic or teratogenic activity", "setting": "animals; at therapeutic doses", "value": "no mutagenic or teratogenic activity"}, {"measurement": "LD50 (50% lethal dose)", "setting": "rats", "value": "3,000 mg/kg"}, {"measurement": "ratio of CVB5 RNA to β-actin (RT-PCR)", "setting": "CVB5 RNA", "value": "decreased with increasing dose"}, {"measurement": "LD50 (50% lethal dose)", "setting": "guinea pigs", "value": "4,000 mg/kg"}, {"measurement": "IC50", "setting": "[3]", "value": "2.66 ± 0.4", "unit": "µg/mL"}, {"measurement": "half-life in cultured cells", "setting": "[4]", "value": "about 18 h"}, {"measurement": "CC50", "setting": "MTT cytotoxicity assay", "value": 82.1, "unit": "µg/mL"}, {"measurement": "IC50", "setting": "[5]; Enterovirus B, B5|CVB5, HEp-2", "value": "30.3 ± 1.6", "unit": "µg/mL"}, {"measurement": "TI (CC50/IC50)", "setting": "[5]; drug added before infection, HEp-2 cells", "value": 2.7}, {"measurement": "lung index vs viral control group", "setting": "[6]; 25 mg/kg body weight/day p.o.", "value": "significantly lower"}, {"measurement": "mean virus yield of hearts", "setting": "[6]; 25 mg/kg body weight/day p.o. for 6 days", "value": "10^3 viral plaques/heart"}, {"measurement": "survival by day 30", "setting": "[6]; 25 mg/kg body weight/day p.o., eight mice per group", "value": "half of them had survived"}, {"measurement": "clinical observations during the 30-day period", "setting": "[6]; 50 mg/kg body weight/day p.o.", "value": "did not show abnormalities"}, {"measurement": "lung index vs normal group", "setting": "[6]; 50 mg/kg body weight/day p.o.", "value": "no significant difference"}, {"measurement": "lung index vs viral control group", "setting": "[6]; 50 mg/kg body weight/day p.o.", "value": "significantly lower"}, {"measurement": "mean virus yield of hearts", "setting": "[6]; 50 mg/kg body weight/day p.o. for 6 days", "value": "10^2 viral plaques/heart"}, {"measurement": "survival rate", "setting": "[6]; 50 mg/kg body weight/day p.o. once a day for 6 days", "value": "significantly enhanced"}, {"measurement": "body weight", "setting": "[6]; 50 mg/kg body weight/day p.o., 30-day period", "value": "slight weight loss"}, {"measurement": "LD50 (50% lethal dose)", "setting": "mice", "value": 687, "unit": "mg/kg"}]}]}
